In PMC3224553 (Bioorganic & medicinal chemistry letters, 2011):

Assays:
[1] = Caco-2 permeability; assay type: in vitro ADME; details: human, Caco-2, Caco-2 Permeability Efflux Ratio
[2] = system: Caco-2; test: Caco-2 permeability; assay type: in vitro ADME
[3] = in vitro microsomal stability, mouse liver microsomes; assay type: in vitro ADME
[4] = in vitro microsomal stability, human liver microsomes; assay type: in vitro ADME
[5] = target: hPK M2 (Homo sapiens, UniProt P14618); test: luminescent pyruvate kinase-luciferase coupled assay; assay type: biochemical; details: for AC50: hPK M2 AC50, average from three separate experiments
hPK M2, sequence (P14618 whole entry): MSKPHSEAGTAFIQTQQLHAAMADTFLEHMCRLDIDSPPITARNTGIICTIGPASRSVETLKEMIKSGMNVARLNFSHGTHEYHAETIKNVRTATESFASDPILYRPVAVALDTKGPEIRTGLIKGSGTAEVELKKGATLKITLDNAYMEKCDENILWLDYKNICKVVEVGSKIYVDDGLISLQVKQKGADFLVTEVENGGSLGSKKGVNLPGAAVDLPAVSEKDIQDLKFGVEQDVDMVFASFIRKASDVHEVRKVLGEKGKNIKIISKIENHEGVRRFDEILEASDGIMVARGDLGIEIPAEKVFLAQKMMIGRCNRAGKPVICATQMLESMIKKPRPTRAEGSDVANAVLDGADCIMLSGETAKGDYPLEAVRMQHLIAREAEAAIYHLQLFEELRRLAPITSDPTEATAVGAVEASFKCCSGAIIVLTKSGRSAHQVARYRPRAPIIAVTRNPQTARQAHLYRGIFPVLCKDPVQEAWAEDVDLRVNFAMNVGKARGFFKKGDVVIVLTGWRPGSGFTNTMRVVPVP
How it was run: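 Human PKM2 activity is read by luminescence in a pyruvate kinase–luciferase coupled format. AC50 values are the average of three separate experiments. Maximum response is the % activation at 57 μM of test compound, normalized as described in the supporting information.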

With `Cc1ccc(NS(=O)(=O)c2ccc3c(c2)CCC(=O)N3)cc1C` [Compound 3] the efflux ratio [1] was < 1, the “Caco-2 Permeability Papp (A–B)” value [2] was 14.9 10^−6, cm/s and the “Caco-2 Permeability Papp (B–A)” value [2] was 12.21 10^−6, cm/s. For the same compound, the half-life [3] was < 20 min and the half-life [4] was < 20 min.
With `Cc1ccc(NS(=O)(=O)c2cccc(C(=O)O)c2)cc1C` [Compound 5] the AC50 [5] was > 20 µM.
For `Cc1ccc(NS(=O)(=O)c2ccc(F)cc2)cc1C` [Compound 6], the AC50 [5] was > 20 µM.
An AC50 [5] of 18.4 µM was found for `Cc1ccc(NS(=O)(=O)c2ccc3ccccc3c2)cc1C` [Compound 7] in this work.
An AC50 [5] of 18.3 µM was found for `Cc1ccc(NS(=O)(=O)c2cccc(Cl)c2)cc1C` [Compound 8] in this work.
An AC50 [5] of 17.3 µM was found for `COc1ccc(S(=O)(=O)Nc2ccc(C)c(C)c2)cc1` [Compound 9] in this work.
An AC50 [5] of 10 µM was found for `Cc1ccc(NS(=O)(=O)c2ccc3c(c2)CCC(C)(C)O3)cc1C` [Compound 10] in this work.
An AC50 [5] of 13.4 µM was found for `Cc1ccc(NS(=O)(=O)c2ccc3c(c2)NC(=O)CO3)cc1C` [Compound 11] in this work.
For `Cc1ccc(NS(=O)(=O)c2ccc3[nH]c(=O)[nH]c3c2)cc1C` [Compound 12], the AC50 [5] was > 20 µM.
An AC50 [5] of 13.1 µM was found for `CC(=O)Nc1cccc(S(=O)(=O)Nc2ccc(C)c(C)c2)c1` [Compound 13] in this work.
An AC50 [5] of 9 µM was found for `CC(=O)N1CCCc2cc(S(=O)(=O)Nc3ccc(C)c(C)c3)ccc21` [Compound 14] in this work.
An AC50 [5] of 8.3 µM was found for `Cc1ccc(NS(=O)(=O)c2ccc3c(c2)CC(=O)N3)cc1C` [Compound 15] in this work.
An AC50 [5] of 7.1 µM was found for `Cc1ccc(NS(=O)(=O)c2ccc3c(c2)CCCC(=O)N3)cc1C` [Compound 16] in this work.
An AC50 [5] of 6.9 µM was found for `CC(=O)Nc1ccc(S(=O)(=O)Nc2ccc(C)c(C)c2)cc1` [Compound 17] in this work.
An AC50 [5] of 4.3 µM was found for `Cc1ccc(NS(=O)(=O)c2ccc3c(c2)oc(=O)n3C)cc1C` [Compound 18] in this work.
An AC50 [5] of 6 µM was found for `Cc1ccc(NS(=O)(=O)c2ccc3c(c2)N(C)CCO3)cc1C` [Compound 19] in this work.
An AC50 [5] of 0.94 µM was found for `Cc1ccc(NS(=O)(=O)c2ccc(N3CCCC3=O)cc2)cc1C` [Compound 20] in this work.
An AC50 [5] of 2.3 µM was found for `Cc1ccc(NS(=O)(=O)c2ccc3c(c2)CC(=O)N3C)cc1C` [Compound 21] in this work.
An AC50 [5] of 1.5 µM was found for `CC(=O)N1CCc2cc(S(=O)(=O)Nc3ccc(C)c(C)c3)ccc21` [Compound 22] in this work.
For `Cc1ccc(NS(=O)(=O)c2cc3c(cc2N(C)C)NC(=O)CC3)cc1C` [Compound 52], the “PKM2 activation, result in words” value [5] was “retained activity”, the half-life [3] was < 25 min and the half-life [4] was < 25 min.
In the case of `CNc1cc2c(cc1S(=O)(=O)Nc1ccc(C)c(C)c1)CCC(=O)N2` [Compound 54], the “PKM2 activation, result in words” value [5] is reported as “retained activity”, the half-life [3] is reported as < 25 min and the half-life [4] is reported as < 25 min.
In the case of `Cc1ccc(NS(=O)(=O)c2cc3c(cc2N2CCC(N(C)C)C2)NC(=O)CC3)cc1C` (stereo not shown) [Compound 56], the “PKM2 activation, result in words” value [5] is reported as “loss of activity”.
For `Cc1ccc(NS(=O)(=O)c2cc3c(cc2N2CCCCC2)NC(=O)CC3)cc1C` [Compound 57], the “PKM2 activation, result in words” value [5] was “loss of activity”.
With `Cc1ccc(NS(=O)(=O)c2cc3c(cc2N[C@@H](C)CO)NC(=O)CC3)cc1C` [Compound 63] the “fold more potent than its enantiomer” value ([5]; (S)- vs (R)-alaninol derivative) was 4 fold.
For `Cc1ccc(NS(=O)(=O)c2cc3c(cc2F)NC(=O)CC3)cc1Cl` [Compound 64], the efflux ratio [1] was ≤ 1, the “Caco-2 Permeability Papp (A–B)” value [2] was 6.22 10^−6, cm/s and the “Caco-2 Permeability Papp (B–A)” value [2] was 6.24 10^−6, cm/s.
With `O=C1CCc2cc(S(=O)(=O)Nc3ccc(F)c(Cl)c3)c(F)cc2N1` [Compound 66] the efflux ratio [1] was ≤ 1, the “Caco-2 Permeability Papp (A–B)” value [2] was 9.38 10^−6, cm/s and the “Caco-2 Permeability Papp (B–A)” value [2] was 7.91 10^−6, cm/s.
With `Cc1ccc(NS(=O)(=O)c2cc3c(cc2N[C@@H](C)CO)NC(=O)CC3)cc1Cl` [Compound 68] the “Caco-2 Permeability Papp (A–B)” value [2] was 1.13 10^−6, cm/s and the “Caco-2 Permeability Papp (B–A)” value [2] was 11.9 10^−6, cm/s.
In the case of `C[C@@H](CO)Nc1cc2c(cc1S(=O)(=O)Nc1ccc(F)c(Cl)c1)CCC(=O)N2` [Compound 69], the “Caco-2 Permeability Papp (A–B)” value [2] is reported as 1.61 10^−6, cm/s and the “Caco-2 Permeability Papp (B–A)” value [2] is reported as 17.52 10^−6, cm/s.
In the case of `Cc1ccc(NS(=O)(=O)c2cc(Br)cc3c2NC(=O)CC3)cc1C` [Compound 74b], the “PKM2 activation, result in words” value [5] is reported as “no activity”.
With `Cc1ccc(NS(=O)(=O)c2cc(Br)cc3c2NC(=O)CC3)cc1Cl` [Compound 75b] the “PKM2 activation, result in words” value [5] was “no activity”.
With `Cc1ccc(NS(=O)(=O)c2cc(N[C@@H](C)CO)cc3c2NC(=O)CC3)cc1C` [Compound 76b] the “PKM2 activation, result in words” value [5] was “inactive”.
For `Cc1ccc(NS(=O)(=O)c2cc(N[C@@H](C)CO)cc3c2NC(=O)CC3)cc1Cl` [Compound 77b], the “PKM2 activation, result in words” value [5] was “inactive”.
